According to ChEMBL document CHEMBL4041534, “Treatment of Sepsis Pathogenesis with High Mobility Group Box Protein 1-Regulating Anti-inflammatory Agents” (J Med Chem, 2017):
Substitutions are numbered along the chain they refer to. Converted amounts (≈) assume the structure as drawn. The source made the active and inactive calls. The calls are words filed in the database; no cut-off is given here.

Legend:
[1] = target: T1, High mobility group protein B1 (Mus musculus) (UniProt P63158); assay: Inhibition of HMGB1 nuclear translocation in LPS-stimulated mouse RAW264.7 cells at 20 uM pretreated for 1 hr followed by LPS-induction measured after 2 hrs by Hoechst 33342/TRITC staining based immunofluorescence microscopic method
T1 sequence (whole entry): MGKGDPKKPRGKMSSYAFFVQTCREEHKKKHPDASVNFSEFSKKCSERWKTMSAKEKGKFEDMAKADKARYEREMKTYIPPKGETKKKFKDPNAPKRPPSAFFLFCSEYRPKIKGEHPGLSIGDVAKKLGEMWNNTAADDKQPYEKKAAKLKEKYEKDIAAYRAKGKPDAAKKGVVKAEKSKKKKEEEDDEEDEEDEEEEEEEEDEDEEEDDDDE
In short: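 Raw264.7 cells on chambered coverglass were pretreated with 20 μM compound for 1 h, then given 500 ng/mL LPS for 2 h. Cells were fixed in 4% paraformaldehyde, permeabilized with methanol at −20 °C, blocked with 2% BSA, and stained with anti-HMGB1 plus TRITC secondary and Hoechst 33342. Imaged by deconvolution fluorescence microscopy. At least three independent experiments.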

[2] = target: T1, High mobility group protein B1 (Mus musculus); assay: Inhibition of HMGB1 nuclear translocation in LPS-stimulated mouse RAW264.7 cells assessed as inhibition of IL-6 production at 10 uM pretreated for 1 hr followed by LPS-induction by Western blot analysis
In short: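 Raw264.7 cells were pretreated with 10 μM compound for 1 h, then given 100 ng/mL LPS. IL-6 released into the culture medium was detected by Western blot with ECL chemiluminescence, DMSO as control. At least three independent experiments.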

[3] = target: MAP kinase p38 (Mus musculus) (UniProt P47811+O08911+Q9WUI1+Q9Z1B7); assay: Inhibition of MAPK p38 phosphorylation at Thr180/Tyr182 resdiues in LPS-stimulated mouse RAW264.7 cells at 20 uM pretreated followed by LPS-induction by Western blot analysis
In short: (§1)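 Raw264.7 cells were pretreated with 20 μM compound, then stimulated with 100 ng/mL LPS, with DMSO as control. Lysates in RIPA buffer with protease and phosphatase inhibitors were normalized by BCA and run on SDS-PAGE/Western blot for phospho-p38, JNK and ERK, with GAPDH as loading control. Detection by ECL, and band intensities were quantified. At least three independent experiments.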

[4] = Half life in ICR mouse at 10 mg/kg, ip by LC/MS/MS method; type: ADME, organism-based; settings: in vivo
Mus musculus [5] = species on record: Mus musculus; assay: Inhibition of NF-kappaB p65 nuclear translocation in LPS-stimulated mouse RAW264.7 cells at 20 uM pretreated followed by LPS-induction by Hoechst 33342/TRITC staining based immunofluorescence microscopic method
In short: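 NF-κB p65 immunofluorescence in Raw264.7 cells pretreated with 20 μM compound, then stimulated with 500 ng/mL LPS. Fixation was 4% paraformaldehyde, methanol permeabilization at −20 °C, and BSA blocking. Cells were stained with anti-p65 plus TRITC secondary and Hoechst 33342 nuclear stain, then imaged by deconvolution microscopy. At least three independent experiments.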

[6] = Cytotoxicity against mouse RAW264.7 cells assessed as cell viability at 10 uM in presence of LPS measured after 24 hrs by WST assay relative to control; type: cell-based; settings: read-out: Activity
In short: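 Raw264.7 cells, seeded 1 day earlier, were washed into serum-free DMEM and given 100 ng/mL LPS plus compound (10 μM) for 24 h. After the supernatant was removed, wells were refilled with 10% FBS DMEM and WST reagent was added for 20 min at 37 °C. Absorbance was read at 450 nm, and viability is relative to vehicle. At least three independent experiments.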

[7] = Equilibrium aqueous solubility of the compound by microsol method; type: physicochemical
In short: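 Equilibrium aqueous solubility by the μsol method. Mean ± SD, n = 3.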

[8] = target: T1, High mobility group protein B1 (Mus musculus); assay: Inhibition of HMGB1 translocation from nucleus to cytosol in LPS-stimulated mouse RAW264.7 cells assessed as inhibition of NO release at 10 uM measured after 24 hrs by Griess assay relative to control
In short: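 Raw264.7 cells, seeded 1 day earlier, were moved to serum-free DMEM and exposed to 100 ng/mL LPS with 10 μM compound for 24 h. Supernatant NO was measured with Griess reagent (sulfanilamide/N-(1-naphthyl)ethylenediamine/phosphoric acid) at room temperature, absorbance 548 nm. Inhibition was set against LPS+DMSO wells, blank-corrected, with four control wells. At least three independent experiments.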

[9] = Stability in human liver microsomes assessed as compound remaining preincubated for 5 mins followed by NADPH addition measured after 30 mins LC/MS/MS method; type: ADME, microsome; settings: read-out: Stability
In short: (§2)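 Compounds were incubated with human or mouse liver microsomes in 100 mM potassium phosphate, pH 7.4, at 37 °C for 5 min. NADPH regenerating solution was added, and the reaction was stopped at 30 min with ice-cold acetonitrile containing imipramine internal standard. Percent remaining was measured by LC/MS/MS. Mean ± SD, n = 3.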

Mus musculus [10] = assay: Anti-inflammatory activity in C57BL/6(B6) mouse model of CLP-induced sepsis assessed as survival rate at 10 mg/kg, ip administered daily for 21 days starting from 1 hr prior to CLP-induction (reference value: 10 %); type: functional
[11] = Stability in mouse liver microsomes assessed as compound remaining preincubated for 5 mins followed by NADPH addition measured after 30 mins LC/MS/MS method; type: ADME, microsome; settings: read-out: Stability; in short: as §2
Mus musculus [12] = assay: Anti-inflammatory activity in C57BL/6(B6) mouse model of CLP-induced sepsis assessed as decrease in serum IL-6 level at 10 mg/kg, ip administered daily for 21 days starting from 1 hr prior to CLP-induction by ELISA; type: functional, organism-based
In short: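 Serum IL-6 measured by sandwich ELISA. Blood was taken from CLP-induced C57BL/6 mice 24 h after surgery. Plates coated with anti-IL-6 mAb overnight at 4 °C and blocked with 1% BSA/PBS; serum incubated overnight at 4 °C. Detection used biotinylated anti-IL-6 and streptavidin-HRP, TMB development and absorbance at 450 nm. Run in triplicate, three independent repeats.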

[13] = target: T2, High mobility group protein B1 (Homo sapiens) (UniProt P09429); assay: Inhibition of ICM-BP binding to recombinant human HMGB1 assessed as reduction in Cy5-azide incorporation pretreated for 60 mins followed by ICM-BP addition for 20 mins and subsequent UV light irradiation for 5 mins by fluorescence assay
T2 sequence (whole entry): T1 sequence (whole entry) with D189E, E202D
In short: (§3)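 Purified HMGB1 (1 μg in water) was pretreated with competitor for 60 min, with DMSO held at 0.8% final. ICM-BP (5 μM) was then added for 20 min, followed by 365 nm UV for 5 min on ice. Cy5-azide was attached by click reaction, then samples were run on 12.5% SDS-PAGE and in-gel fluorescence scanned. Competitor was dosed in a graded series.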

Mus musculus [14] = species on record: Mus musculus; assay: Inhibition of ERK phosphorylation in LPS-stimulated mouse RAW264.7 cells at 20 uM pretreated followed by LPS-induction by Western blot analysis; in short: as §1
Mus musculus [15] = species on record: Mus musculus; assay: Inhibition of JNK phosphorylation at Thr183/Tyr185 resdiues in LPS-stimulated mouse RAW264.7 cells at 20 uM pretreated followed by LPS-induction by Western blot analysis; in short: as §1
[16] = target: T1, High mobility group protein B1 (Mus musculus); assay: Inhibition of HMGB1 translocation from nucleus to cytosol in LPS-stimulated mouse RAW264.7 cells assessed as inhibition of TNF-alpha production at 10 uM measured after 4 hrs by ELISA relative to control
In short: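 Raw264.7 cells in serum-free DMEM were treated with 100 ng/mL LPS and 10 μM compound (final). After 4 h, medium was diluted in 1% BSA/PBS and secreted TNF-α was quantified by ELISA against a standard curve of TNF-α protein. Inhibition is relative to control. At least three independent experiments.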

[17] = target: T2, High mobility group protein B1 (Homo sapiens); assay: Inhibition of ICM-BP binding to recombinant human HMGB1 assessed as reduction in Cy5-azide incorporation at 1 to 20 uM pretreated for 60 mins followed by ICM-BP addition for 20 mins and subsequent UV light irradiation for 5 mins by fluorescence assay; in short: as §3

COc1cc(OC)cc(-n2c(=O)n3n(c2=O)C2C(=CC3)C(C)(C)Oc3cc(O)ccc32)c1 (centres undefined)
inhibition [1]: Active
inhibition [2]: Active
inhibition [3]: Active
half-life [4]: 5 h
inhibition (Mus musculus [5]): Active
viability at 24 h, 10 µM [6]: 121%
solubility thermodynamic [7]: 65.1 µg/mL (≈ 149 µM)
inhibition [8]: 94%
remaining at 0.5 h [9]: 41.2%
survival at 10 mg/kg (Mus musculus [10]): 56%
remaining at 0.5 h [11]: 20.2%
Activity (Mus musculus [12]): Active
inhibition [13]: Dose-dependent effect
inhibition (Mus musculus [14]): Active
inhibition (Mus musculus [15]): Active
inhibition [16]: 60%

Cn1c(=O)n2n(c1=O)C1C(=CC2)C(C)(C)Oc2cc(O)ccc21 (centres undefined)
viability at 24 h, 10 µM [6]: 114%
inhibition [8]: 45%
inhibition [17]: inactive
